Consider 18 molecules from ChEMBL document CHEMBL4765235, “Discovery of N-[Bis(4-methoxyphenyl)methyl]-4-hydroxy-2-(pyridazin-3-yl)pyrimidine-5-carboxamide (MK-8617), an Orally Active Pan-Inhibitor of Hypoxia-Inducible Factor Prolyl Hydroxylase 1-3 (HIF PHD1-3) for the Treatment of Anemia” (J Med Chem, 2016).

A word on the bioavailability: it is dose-corrected exposure relative to a reference, in per cent. What is called half-life is the time needed for the level to fall by half in the phase considered. One may read the IC50 as the concentration at which inhibition is half-maximal. Broadly, the Cmax is the highest concentration seen after dosing.

Series [1] can be described thus: In vivo inhibition of HIF-PHD2 in C57BL/6 mouse assessed as serum erythropoietin level at 15 mg/kg, iv measured after 4 hrs. It is filed as functional. The method in brief: (§1)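 Mouse pharmacodynamic EPO assay (MoPED). Compound dosed iv; serum EPO measured 4 hr after dosing and reported in pg/mL. Minimum effective dose is the lowest dose giving EPO elevation.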
Series [2] in a line: In vivo inhibition of HIF-PHD2 in iv dosed C57BL/6 mouse assessed as minimum effective dose causing increase in serum erythropoietin levels measured after 4 hrs. It is filed as functional. The note with it: C57BL/6, iv, read-out: MED. Summed up:
as §1

Series [3] in a line: Oral bioavailability in rat at 2 mg/kg. It is filed as ADME, organism-based. The conditions noted are these: in vivo.
Series [4] is described as follows: Half life in rat at 2 mg/kg, po or 1 mg/kg, iv. The class given is ADME, organism-based. The note with it: in vivo.
The nature of series [5]: In vivo inhibition of HIF-PHD2 in C57BL/6 mouse assessed as serum erythropoietin level at 5 mg/kg, iv measured after 4 hrs. The class given is functional. The method in brief:
as §1

Series [6] has as its target Voltage-gated inwardly rectifying potassium channel KCNH2 (Homo sapiens, UniProt Q12809). As to the kind of experiment: Inhibition of human ERG.
Series [7] in a line: Half life in dog at 1 mg/kg, po or 0.5 mg/kg, iv. It is filed as ADME, organism-based, Canis lupus familiaris. The conditions noted are these: in vivo. Summed up: (§2)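 Single-dose PK at 1 mg/kg po and 0.5 mg/kg iv. Mouse clearance is from blood; dog and rhesus clearance is from plasma. Mouse vehicle, both routes: DMSO:PEG400:water (5:40:55, v/v/v). Dog and monkey iv vehicle: PEG200:12%HPCD:water (30:12:58 v/v/v). Dog and monkey po vehicle: Imwitor:Tween (1:1 w/w).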

Series [8] is described as follows: In vivo inhibition of HIF-PHD2 in C57BL/6 mouse assessed as serum erythropoietin level at 100 mg/kg, iv measured after 4 hrs. The class given is functional. The method in brief:
as §1

Series [9] in a line: Volume of distribution at steady state in rat at 2 mg/kg, po or 1 mg/kg, iv. It is filed as ADME, organism-based. The conditions noted are these: in vivo, read-out: Vdss.
Series [10] in a line: Plasma clearance in rat at 2 mg/kg, po or 1 mg/kg, iv. It is filed as ADME, organism-based.
The target in series [11] is T1, Egl nine homolog 1 (Homo sapiens, UniProt Q9GZT9). As to the kind of experiment: Inhibition of HIF-PHD2 (unknown origin).
A short description of series [12]: In vivo inhibition of HIF-PHD2 in C57BL/6 mouse assessed as serum erythropoietin level at 1.5 mg/kg, iv measured after 4 hrs. It is filed as functional. Summed up:
as §1

Series [13] can be described thus: In vivo inhibition of HIF-PHD2 in C57BL/6 mouse assessed as serum erythropoietin level at 50 mg/kg, iv measured after 4 hrs. It is filed as functional. The method in brief:
as §1

Series [14] in a line: Oral bioavailability in mouse at 2 mg/kg. The note with it: in vivo. The class given is ADME, organism-based.
Series [15] in a line: Cmax in mouse at 2 mg/kg, po or 1 mg/kg, iv. The class given is ADME, organism-based. Also noted: dose 2 mg/kg. The conditions noted are these: in vivo.
Series [16] can be described thus: Clearance in mouse at 2 mg/kg, po or 1 mg/kg, iv. It is filed as ADME, organism-based. The note with it: in vivo.
The nature of series [17]: Volume of distribution at steady state in mouse at 2 mg/kg, po or 1 mg/kg, iv. The class given is ADME, organism-based. The note with it: in vivo, read-out: Vdss.
A short description of series [18]: Half life in mouse at 2 mg/kg, po or 1 mg/kg, iv. The note with it: in vivo. The class given is ADME, organism-based.
Series [19] can be described thus: Protein binding in mouse plasma assessed as unbound fraction at 2 mg/kg, po or 1 mg/kg, iv. It is filed as ADME, organism-based. The note with it: read-out: PPB.
Series [20] is described as follows: Cmax in rat at 2 mg/kg, po or 1 mg/kg, iv. It is filed as ADME, organism-based. Also noted: dose 2 mg/kg. The note with it: in vivo.
Series [21] in a line: Clearance in rat at 2 mg/kg, po or 1 mg/kg, iv. The class given is ADME, organism-based. The note with it: in vivo.
Series [22] is described as follows: Protein binding in rat plasma assessed as unbound fraction at 2 mg/kg, po or 1 mg/kg, iv. It is filed as ADME, organism-based. The conditions noted are these: read-out: PPB.
The nature of series [23]: Oral bioavailability in dog at 1 mg/kg. The class given is ADME, organism-based, Canis lupus familiaris. The conditions noted are these: in vivo. The method in brief: (§3)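 Dog and rhesus monkey dosed 1 mg/kg po and 0.5 mg/kg iv. The iv vehicle was PEG200:12%HPCD:water (30:12:58 v/v/v); the po vehicle was Imwitor:Tween (1:1 w/w). Clearance was measured in plasma. Protein binding was measured in 100% serum.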

Series [24] is described as follows: Cmax in dog at 1 mg/kg, po or 0.5 mg/kg, iv. The conditions noted are these: in vivo. Further details: dose 1 mg/kg. The class given is ADME, organism-based, Canis lupus familiaris. Summed up: as §2
Series [25] can be described thus: Clearance in dog at 1 mg/kg, po or 0.5 mg/kg, iv. It is filed as ADME, organism-based, Canis lupus familiaris. The note with it: in vivo. The method in brief: as §2
Series [26] is described as follows: Volume of distribution at steady state in dog at 1 mg/kg, po or 0.5 mg/kg, iv. The note with it: in vivo, read-out: Vdss. The class given is ADME, organism-based, Canis lupus familiaris. Summed up: as §3
Series [27] in a line: Protein binding in dog plasma assessed as unbound fraction at 1 mg/kg, po or 0.5 mg/kg, iv. The class given is ADME, organism-based, Canis lupus familiaris. The conditions noted are these: read-out: PPB.
Series [28] is described as follows: Oral bioavailability in rhesus monkey at 1 mg/kg. It is filed as ADME, organism-based, Macaca mulatta. The note with it: in vivo. The method in brief:
as §3

Series [29] in a line: Cmax in rhesus monkey at 1 mg/kg, po or 0.5 mg/kg, iv. It is filed as ADME, organism-based, Macaca mulatta. Also noted: dose 1 mg/kg. The conditions noted are these: in vivo. The method in brief: as §2
A short description of series [30]: Clearance in rhesus monkey at 1 mg/kg, po or 0.5 mg/kg, iv. The class given is ADME, organism-based, Macaca mulatta. The note with it: in vivo. The method in brief: as §2
Series [31] is described as follows: Volume of distribution at steady state in rhesus monkey at 1 mg/kg, po or 0.5 mg/kg, iv. The note with it: in vivo, read-out: Vdss. It is filed as ADME, organism-based, Macaca mulatta. The method in brief: as §3
The nature of series [32]: Half life in rhesus monkey at 1 mg/kg, po or 0.5 mg/kg, iv. The note with it: in vivo. The class given is ADME, organism-based, Macaca mulatta. The method in brief: as §2
The nature of series [33]: Protein binding in rhesus monkey plasma assessed as unbound fraction at 1 mg/kg, po or 0.5 mg/kg, iv. The class given is ADME, organism-based, Macaca mulatta. The conditions noted are these: read-out: PPB.
In series [34] the target is T1, Egl nine homolog 1. As to the kind of experiment: Inhibition of FLAG-tagged full-length HIF-PHD2 (unknown origin) expressed in baculovirus infected Sf9 cells using 2-oxoglutarate and HIF1alpha biotinyl-DLDLEMLAPYIPMDDDFQL as peptide substrates preincubated for 30 mins followed by substrate addition and measured after 2 hrs by LANCE assay. (In general: In TR-FRET formats the signal depends on donor and acceptor labels being close together.)

Chain of Voltage-gated inwardly rectifying potassium channel KCNH2 (Q12809 whole entry): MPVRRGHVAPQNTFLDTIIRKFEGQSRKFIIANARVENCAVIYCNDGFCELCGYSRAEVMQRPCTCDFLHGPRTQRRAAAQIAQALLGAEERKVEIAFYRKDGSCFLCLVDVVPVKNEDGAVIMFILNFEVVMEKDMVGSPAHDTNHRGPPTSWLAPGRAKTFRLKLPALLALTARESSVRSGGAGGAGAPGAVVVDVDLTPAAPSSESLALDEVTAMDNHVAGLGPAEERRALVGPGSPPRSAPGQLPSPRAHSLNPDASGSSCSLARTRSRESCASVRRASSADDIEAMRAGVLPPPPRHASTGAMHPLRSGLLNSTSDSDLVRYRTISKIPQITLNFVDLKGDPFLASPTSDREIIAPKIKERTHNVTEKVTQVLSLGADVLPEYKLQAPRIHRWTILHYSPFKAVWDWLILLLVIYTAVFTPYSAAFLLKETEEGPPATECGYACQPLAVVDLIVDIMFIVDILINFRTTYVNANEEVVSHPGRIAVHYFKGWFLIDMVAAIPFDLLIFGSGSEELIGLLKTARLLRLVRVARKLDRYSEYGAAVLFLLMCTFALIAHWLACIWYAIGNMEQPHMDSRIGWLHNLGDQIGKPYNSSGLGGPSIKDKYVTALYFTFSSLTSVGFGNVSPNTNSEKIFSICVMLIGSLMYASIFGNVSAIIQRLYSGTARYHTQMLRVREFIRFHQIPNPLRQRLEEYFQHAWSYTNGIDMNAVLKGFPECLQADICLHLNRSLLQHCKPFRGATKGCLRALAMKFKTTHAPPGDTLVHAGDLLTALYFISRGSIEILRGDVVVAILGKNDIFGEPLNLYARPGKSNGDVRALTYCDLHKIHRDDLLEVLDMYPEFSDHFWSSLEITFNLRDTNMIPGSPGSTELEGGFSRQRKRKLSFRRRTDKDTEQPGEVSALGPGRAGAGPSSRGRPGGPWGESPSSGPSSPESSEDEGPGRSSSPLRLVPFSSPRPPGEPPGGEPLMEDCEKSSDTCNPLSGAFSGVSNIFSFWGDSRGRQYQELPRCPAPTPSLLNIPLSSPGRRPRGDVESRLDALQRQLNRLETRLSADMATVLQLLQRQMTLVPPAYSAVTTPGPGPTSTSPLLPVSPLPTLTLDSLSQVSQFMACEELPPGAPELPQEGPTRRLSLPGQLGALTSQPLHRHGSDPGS
T1 sequence (Q9GZT9 whole entry): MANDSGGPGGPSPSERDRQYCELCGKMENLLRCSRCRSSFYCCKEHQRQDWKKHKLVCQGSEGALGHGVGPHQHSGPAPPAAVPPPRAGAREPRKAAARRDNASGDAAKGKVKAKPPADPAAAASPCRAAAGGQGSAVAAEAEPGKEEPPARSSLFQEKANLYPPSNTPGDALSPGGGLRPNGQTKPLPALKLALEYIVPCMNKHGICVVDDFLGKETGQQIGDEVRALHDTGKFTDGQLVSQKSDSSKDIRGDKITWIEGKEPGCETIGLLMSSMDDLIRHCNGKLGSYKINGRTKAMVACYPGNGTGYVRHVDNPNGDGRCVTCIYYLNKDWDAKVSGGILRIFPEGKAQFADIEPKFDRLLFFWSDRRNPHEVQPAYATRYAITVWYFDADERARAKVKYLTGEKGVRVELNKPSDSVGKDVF

On to `O=C(NCc1ccc(Cl)cc1)c1cnc(-n2cccn2)nc1O`, for which, in [1], the Activity came out at 1100 pg/mL.
As for `CC(C)(NC(=O)c1cnc(-c2cc(C(=O)O)ccn2)nc1O)c1ccccc1`, the minimal effective dose in series [2] turned out to be 15 mg/kg. Also, in [1], the Activity was found to be 220 pg/mL. This molecule gave a bioavailability in series [3] of 5%. The same molecule showed a half-life in series [4] of 13.8 min.
With `O=C(NC(c1ccccc1)c1ccccc1)c1cnc(-c2cccnn2)nc1O`, the figures for the Activity in series [5] and in series [1] were 380 pg/mL and 1600 pg/mL, respectively. For the same molecule, the half-maximal inhibitory concentration (IC50) in series [6] was over 30 µM.
For `C[C@H](NC(=O)c1cnc(-n2cccn2)nc1O)c1ccc(F)cc1`, the Activity in series [1] is 16000 pg/mL. This molecule also gave a half-life in series [7] of 2.5 days.
Consider `C[C@H](NC(=O)c1cnc(-n2cccn2)nc1O)c1ccccc1`, for which the results for the Activity in series [5] and in [1] were 690 pg/mL and 10000 pg/mL, respectively.
`C[C@@H](NC(=O)c1cnc(-n2cccn2)nc1O)c1ccccc1`: the Activity in series [1] was found to be 322 pg/mL.
On the same count and under the same terms, the value for `O=C(NC(c1ccccc1)c1ccccc1)c1cnc(-n2cccn2)nc1O` was 2900 pg/mL.
For the molecule `CC(C)(NC(=O)c1cnc(-n2cc(C(=O)O)cn2)nc1O)c1ccccc1`, the Activity in series [1] stood at 1900 pg/mL. In addition, the bioavailability in series [3] came out at 3%. Also, the half-life in series [4] was 126 min.
As to `COc1ccc([C@H](C)NC(=O)c2cnc(-n3cccn3)nc2O)cc1`, the Activity in series [1] stood at 5300 pg/mL. In series [7], the half-life was 3.92 days.
As for `O=C(NCc1ccc(F)cc1)c1cnc(-c2ccccn2)nc1O`, the minimal effective dose in [2] amounted to 100 mg/kg. Also, in [8], the Activity was 1200 pg/mL. Further, the IC50 was over 30 µM in series [6] and 110 nM at Egl nine homolog 1 [11]. In series [3], this molecule yielded a bioavailability of 67%. The Vd in series [9] came to 0.35 L/kg. This molecule also showed a half-life in [4] of 198 min. In series [10], this molecule displayed a clearance of 2 mL/min/kg.
Consider `O=C(NCc1ccc(-c2ccccc2)cc1)c1cnc(-n2cccn2)nc1O`, for which the half-life in [7] was 5.96 days.
In the case of `COc1ccc(C(NC(=O)c2cnc(-n3cccn3)nc2O)c2ccc(OC)cc2)cc1`, in [2], the minimal effective dose came out at 1.5 mg/kg. Further, the Activity was 740 pg/mL in series [5], 31000 pg/mL in [1] and 190 pg/mL in [12].
As to `Cc1nc(-c2ncc(C(=O)NC(C)(C)c3ccccc3)c(O)n2)cs1`, the Activity in series [8] came out at 110 pg/mL.
Regarding `CC(C)(NC(=O)c1cnc(-c2cscn2)nc1O)c1ccccc1`, the Activity in [8] worked out at 2100 pg/mL. The molecule further had a bioavailability in series [3] of 61%. This molecule showed a half-life in series [4] of 174 min.
In the case of `CC(C)(NC(=O)c1cnc(-n2cccn2)nc1O)c1ccccc1`, the Activity is 460 pg/mL in [5], 5000 pg/mL in series [1] and 24000 pg/mL in series [13]. The bioavailability in series [14] stood at 98%; in [3], 99%; in [23], 61%; in series [28], 71%. The Cmax in [15] stood at 30 µM; in series [20], 49 µM; in series [24] it was 11 µM; in series [29], 22 µM. Besides, the clearance was found to be 1 mL/min/kg in series [16], 0.2 mL/min/kg in [21], 5.76 mL/day/kg in series [25] and 1.44 mL/day/kg in series [30]. Besides, the Vd in [17] was 0.3 L/kg; in series [9], 0.06 L/kg; in series [26] it was 0.1 L/kg; in [31], 0.13 L/kg. Further, the half-life was 222 min in [18], 252 min in [4], over 4.17 days in [7] and 3.96 days in series [32]. Also, the fraction unbound was 0.093 in series [19], 0.012 in [22], 0.027 in series [27] and 0.004 in [33].
In the case of `C[C@@H](NC(=O)c1cnc(-n2cccn2)nc1O)c1ccc(F)cc1`, in series [1], the Activity was determined as 350 pg/mL.
Regarding `CC(C)(NC(=O)c1cnc(-c2ccc(C(F)(F)F)cn2)nc1O)c1ccccc1`, the IC50 against Egl nine homolog 1 [34] is over 2700 nM.
For `O=C(NCc1ccc(OC(F)(F)F)cc1)c1cnc(-n2cccn2)nc1O`, the values for the Activity in series [1] and in series [13] were 180 pg/mL and 8900 pg/mL, respectively.
